Published values pooled from the literature.
Compare with care: the assays were run in different laboratories.

CC(=O)OCC(=O)[C@@]12OC3(CCCC3)O[C@@H]1C[C@H]1[C@@H]3CCC4=CC(=O)C=C[C@]4(C)[C@@]3(F)[C@@H](O)C[C@@]12C — IC50 (Severe acute respiratory syndrome coronavirus 2; viral replication, inhibitor; Caco-2; replicon): 3.37 µM
COc1ncncc1-c1cn([C@@H]2O[C@](F)(CO[P@@](=O)(N[C@@H](C)C(=O)OC(C)C)Oc3ccccc3)[C@@H](OC(=O)C(C)C)[C@H]2OC(=O)C(C)C)cn1 — IC50 (Severe acute respiratory syndrome coronavirus 2; viral replication, inhibitor; A549-ACE2; 24 h): 25.5 µM
CC(=O)O[C@H]1C(=O)[C@@]2(C)[C@H]([C@H](OC(=O)c3ccccc3)[C@]3(O)C[C@H](OC(=O)[C@H](O)[C@@H](NC(=O)c4ccccc4)c4ccccc4)C(C)=C1C3(C)C)[C@]1(OC(C)=O)CO[C@@H]1C[C@@H]2O — inhibition (L02; cell growth or viability, CCK-8; 12.5 µM, 72 h): > 90%
COc1ncc(-c2cn([C@@H]3O[C@](F)(CO)[C@@H](O)[C@H]3O)cn2)c(OC)n1 — IC50 (Severe acute respiratory syndrome coronavirus 2; viral replication, inhibitor; A549-ACE2; 24 h): > 100 µM
CC1=NN(c2ccc(C)c(C)c2)C(=O)/C1=N\Nc1cccc(-c2cccc(C(=O)O)c2)c1O — IC50 (Severe acute respiratory syndrome coronavirus 2; viral replication, inhibitor; Calu-3; replicon): 4.55 µM
N.N.[Cl][Pt][Cl] — IC50 (NALM-6; cell growth or viability, ATP luminescence; 72 h): 1.05 µM
COc1ncc(-c2cn([C@@H]3O[C@](F)(CO)[C@@H](O)[C@H]3O)cn2)c(N)n1 — IC50 (Severe acute respiratory syndrome coronavirus 2; viral replication, inhibitor; A549-ACE2; 24 h): > 100 µM
Cc1ccc(NC(=O)C2(c3ccc4c(c3)OC(F)(F)O4)CC2)nc1-c1cccc(C(=O)O)c1 — IC50 (Severe acute respiratory syndrome coronavirus 2; viral replication, inhibitor; Calu-3; replicon): 0.458 µM
O=[N+]([O-])NC(=S)NN=Cc1ccc(Br)cc1 — IC50 (Leishmania tropica; parasite growth; J774.A1; 72 h, intracellular, amastigote): 1140 µM
Cc1c(O)cccc1C(=O)N[C@@H](CSc1ccccc1)[C@H](O)CN1C[C@H]2CCCC[C@H]2C[C@H]1C(=O)NC(C)(C)C — IC50 (Severe acute respiratory syndrome coronavirus 2; viral replication, inhibitor; Caco-2; replicon): 1.91 µM
COc1ccc(C=NNC(=S)N[N+](=O)[O-])cc1OC — IC50 (Leishmania tropica; parasite growth, MTT; 72 h, promastigote): 865 µM
COc1nc(N)ncc1-c1cn([C@@H]2O[C@](F)(CO[P@@](=O)(N[C@@H](C)C(=O)OC(C)C)Oc3ccccc3)[C@@H](OC(=O)C(C)C)[C@H]2OC(=O)C(C)C)cn1 — IC50 (Severe acute respiratory syndrome coronavirus 2; viral replication, inhibitor; A549-ACE2; 24 h): 12.5 µM
COc1cnc(OC)n2nc(NS(=O)(=O)c3c(OCC(F)F)cccc3C(F)(F)F)nc12 — inhibition (L02; cell growth or viability, CCK-8; 100 µM, 72 h): 1.54%
O=[N+]([O-])NC(=S)NN=Cc1ccc(F)cc1 — IC50 (Leishmania tropica; parasite growth; J774.A1; 72 h, intracellular, amastigote): 186 µM
